As a reminder, the Ki is a dissociation constant, usually derived from enzyme kinetics or from competition with a known ligand. In general, IC50 refers to the concentration that inhibits the measured activity by half.

Active and inactive are the calls of the source. The calls are words filed in the database; no cut-off is given here.

Consider four compounds from ChEMBL document CHEMBL5346953, “Dual Piperidine-Based Histamine H3 and Sigma-1 Receptor Ligands in the Treatment of Nociceptive and Neuropathic Pain” (J Med Chem, 2023).

Data set [1] concerns the target T1, Histamine H3 receptor (Homo sapiens, UniProt Q9Y5N1). Nature of the data set: Displacement of [3H]Nalpha-methylhistamine from recombinant human histamine H3 receptor stably expressed in HEK293 cells assessed as inhibition constant by competitive binding based radioligand depletion assay. The format is cell-based.
Data set [2] concerns the target T1, Histamine H3 receptor. Put plainly: Inhibition of recombinant human histamine H3 receptor stably expressed in HEK293 cells assessed as increase in cAMP accumulation in presence of forskolin incubated for 30 mins by TR-FRET LANCE assay. Format: functional, cell-based.
The nature of data set [3]: Neurotoxicity against mouse assessed as sedative effect at 15 mg/kg,ip observed after 30 mins of administration. Format: toxicity, organism-based. The note with it: in vivo, 0.5 h. In short, it runs like this: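 Spontaneous locomotor activity was recorded in mice after i.p. dosing at 15 or 30 mg/kg, compared with vehicle, as a test of sedation. Analysis was one-way ANOVA. […]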

Data set [4] in a line: Neurotoxicity against mouse assessed as impairment of motor coordination at 15 mg/kg,ip administration at 18 rpm by rotarod test. Format: toxicity, organism-based. The note with it: in vivo. In short, it runs like this:
(§1)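 Mice received 15 mg/kg i.p. or vehicle. Motor coordination was then measured as time on the rotarod, at 18 and 24 rpm, with a maximum of 60 s.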
Background: In the rotarod test animals must keep their balance on a rotating rod.

Data set [5] can be described thus: Neurotoxicity against mouse assessed as impairment of motor coordination at 15 mg/kg,ip administration at 24 rpm by rotarod test. Format: toxicity, organism-based. Conditions: in vivo. In short, it runs like this:
as §1

Data set [6] relates to Mus musculus. Nature of the data set: Effect in loperamide-induced antinociception mouse assessed as increase in struggle response latency at ip administration. The format is functional, organism-based.
In data set [7] the test system is Mus musculus. Put plainly: Antinociceptive activity in mouse assessed as effect on struggle response latency at 100 ug,ip administration. The format is functional, organism-based. Conditions: dose 100.0 µg.
Data set [8] concerns Mus musculus. Put plainly: Antinociceptive activity in loperamide-induced mouse assessed as increase in struggle response latency struggle response latency at 100 ug,ip administration in presence of PRE-084. The format is functional, organism-based. The note with it: dose 100.0 µg.
Data set [9] concerns Mus musculus. Nature of the data set: Antinociceptive activity in loperamide-induced mouse assessed as increase in struggle response latency struggle response latency at 100 ug,ip administration in presence of naloxone-methiodide. Conditions: dose 100.0 µg. Format: functional, organism-based.

T1 sequence (Q9Y5N1 whole entry): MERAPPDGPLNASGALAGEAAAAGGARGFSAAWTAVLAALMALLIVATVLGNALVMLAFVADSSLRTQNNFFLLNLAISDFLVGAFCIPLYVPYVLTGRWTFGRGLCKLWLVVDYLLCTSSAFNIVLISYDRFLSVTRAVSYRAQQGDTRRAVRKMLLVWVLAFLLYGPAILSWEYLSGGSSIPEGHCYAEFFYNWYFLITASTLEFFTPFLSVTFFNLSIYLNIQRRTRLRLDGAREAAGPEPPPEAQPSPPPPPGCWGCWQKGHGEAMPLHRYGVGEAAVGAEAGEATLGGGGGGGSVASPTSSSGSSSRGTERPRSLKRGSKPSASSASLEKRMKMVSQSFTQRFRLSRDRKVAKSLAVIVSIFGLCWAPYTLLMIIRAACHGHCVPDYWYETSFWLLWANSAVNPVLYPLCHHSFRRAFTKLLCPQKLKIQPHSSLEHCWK

`N#Cc1ccc(-c2ccc(OCCCN3CCCCC3)cc2)cc1`: the Ki at Histamine H3 receptor [1] was found to be 6.2 nM.
Still for that read-out and setting: the result for `c1ccc(Cc2ccc(OCCCN3CCCCC3)cc2)cc1` reads 27.5 nM.
As for `c1ccc(-c2ccc(OCCCN3CCCCCC3)cc2)cc1`, the IC50 at Histamine H3 receptor [2] was found to be 83.4 nM. The Activity entry in data set [3], in data set [4] and in data set [5] was “Toxic” each time.
Regarding `Cc1cc(OCCN2CCOCC2)nn1-c1ccc2ccccc2c1`, the Activity result with Mus musculus [6] is “Dose-Dependent Effect”. For the same compound, the outcome in the data set on Mus musculus [7], in the data set on Mus musculus [8] and in the data set with Mus musculus [9] was inactive.
